Test results as given in ChEMBL document CHEMBL1240522, “Effect of goniothalamin on the development of Ehrlich solid tumor in mice” (Bioorg Med Chem, 2010).
Calls of active or inactive are those of the source. The calls are words filed in the database; no cut-off is given here.

Assays:
[1] = Cytotoxicity against human NCI-ADR-RES cells after 48 hrs by sulforhodamine B assay; format: functional
How it was run: (§1)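 Cells grown in RPMI 1640 with 5% FBS at 37 °C, 5% CO2, with penicillin/streptomycin. Treated for 48 h with compound in DMSO/RPMI at […]. Fixed with 50% trichloroacetic acid, protein stained with sulforhodamine B and read at 540 nm. TGI (total growth inhibition) obtained by non-linear regression of the concentration–response curves.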

NCI-H460 = test: Cytotoxicity against human NCI-H460 cells after 48 hrs by sulforhodamine B assay; format: functional; conditions: NCI-H460, 48 h; how it was run: as §1
[2] = Antitumor activity against mouse EAC cells xenografted in BALB/C mouse assessed as inhibition of increase in tumor volume at 50 mg/kg, ip administered every 3 days measured on day 15 relative to control; format: functional; conditions: Ehrlich, route intraperitoneal
How it was run: (§2)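 Ehrlich cells kept as ascites by weekly ip passage of 5 × 10^5 cells in mice. Balb/C mice (n = 8/group) inoculated with 2.5 × 10^6 cells into the right hind footpad. Dosed ip every third day from day 3, vehicle 0.9% saline. Tumour volume taken as plethysmometer paw volume minus basal, every third day to day 15. Reported as % inhibition vs vehicle ± SD; ANOVA.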

MCF7 = test: Cytotoxicity against human MCF7 cells after 48 hrs by sulforhodamine B assay; format: functional; conditions: MCF7, 48 h; how it was run: as §1
OVCAR-3 = test: Cytotoxicity against human OVCAR-3 cells after 48 hrs by sulforhodamine B assay; format: functional; conditions: OVCAR-3, 48 h; how it was run: as §1
HT-29 = test: Cytotoxicity against human HT-29 cells after 48 hrs by sulforhodamine B assay; format: functional; conditions: HT-29, 48 h; how it was run: as §1
Mus musculus [3] = test: Acute toxicity in BALB/C mouse assessed as reduction of body weight at up to 50 mg/kg, ip after 15 days; format: organism-based; design: dose 50 mg/kg, route intraperitoneal; conditions: in vivo, 360 h
How it was run: (§3)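 Balb/C mice (20–35 g) dosed intraperitoneally at 50, 100 and 300 mg/kg. Observed for 4 h, then daily for 14 days, for body weight loss, locomotion, behaviour (agitation, lethargy), respiration, salivation, tearing eyes, cyanosis and mortality.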

[4] = Antitumor activity against mouse EAC cells xenografted in BALB/C mouse assessed as reduction of tumor weight at 50 mg/kg, ip administered every 3 days measured on day 15 relative to control; format: functional; conditions: Ehrlich, route intraperitoneal
How it was run: (§4)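 Ehrlich footpad tumour model in Balb/C mice (n = 8/group, 2.5 × 10^6 cells) with ip dosing every third day from day 3 in 0.9% saline. Mice sacrificed on day 15 and both hind paws weighed. Relative tumour weight = (tumour paw − healthy paw weight)/body weight. Reported as % inhibition vs vehicle ± SD; ANOVA.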

U-251 = test: Cytotoxicity against human U251 cells after 48 hrs by sulforhodamine B assay; format: functional; conditions: U-251, 48 h; how it was run: as §1
UACC-62 = test: Cytotoxicity against human UACC62 cells after 48 hrs by sulforhodamine B assay; format: functional; conditions: UACC-62, 48 h; how it was run: as §1
Mus musculus [5] = test: Acute toxicity in BALB/C mouse assessed as mortality at up to 300 mg/kg, ip after 15 days; format: organism-based; design: dose 300 mg/kg, route intraperitoneal; conditions: in vivo, 360 h; how it was run: as §3
[6] = Antitumor activity against mouse EAC cells xenografted in BALB/C mouse assessed as inhibition of increase in tumor volume at 50 mg/kg, ip administered every 3 days measured on day 13 relative to control; format: functional; conditions: Ehrlich, route intraperitoneal; how it was run: as §2
Mus musculus [7] = test: Acute toxicity in BALB/C mouse assessed as mortality at up to 300 mg/kg, ip after 4 hrs; format: organism-based; design: dose 300 mg/kg, route intraperitoneal; conditions: in vivo; how it was run: as §3
786-0 = test: Cytotoxicity against human 786-0 cells after 48 hrs by sulforhodamine B assay; format: functional; conditions: 786-0, 48 h; how it was run: as §1
[8] = Cytotoxicity against human PCO3 cells after 48 hrs by sulforhodamine B assay; format: functional; conditions: PCO3, 48 h; how it was run: as §1
Mus musculus [9] = test: Antiinflammatory activity in ip dosed BALB/C mouse assessed as inhibition of carrageenan-induced paw edema administered 30 mins before carrageenan challenge measured after 24 hrs by plethysmometer; format: functional, organism-based
How it was run: (§5)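 Balb/C mice, n = 8/group. Right hind paw basal volume measured by plethysmometer. Single ip dose in 0.9% saline vehicle, then carrageenan 2.5% injected intraplantar into the right hind footpad 30 min later. Edema taken as measured minus basal volume at 1.5, 3.0, 4.5, 6.0, 24, 48 and 72 h. Expressed as % inhibition vs vehicle ± standard deviation; ANOVA.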

[10] = Antitumor activity against mouse EAC cells xenografted in BALB/C mouse assessed as inhibition of increase in tumor volume at 3 mg/kg, ip administered every 3 days measured on day 7 relative to control; format: functional; conditions: Ehrlich, route intraperitoneal; how it was run: as §2
Mus musculus [11] = test: Acute toxicity in BALB/C mouse assessed as reduction of body weight at up to 3 mg/kg, ip after 15 days; format: organism-based; design: dose 3 mg/kg, route intraperitoneal; conditions: in vivo, 360 h
How it was run: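 Balb/C mice (n = 8/group) carrying Ehrlich footpad tumours, given ip doses every third day from day 3 (four treatments), vehicle 0.9% saline. Animals weighed and watched for toxicity throughout; body-weight loss recorded at the end of the experiment, day 15.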

[12] = Antitumor activity against mouse EAC cells xenografted in BALB/C mouse assessed as reduction of tumor weight at 3 mg/kg, ip administered every 3 days measured on day 15 relative to control; format: functional; conditions: Ehrlich, route intraperitoneal; how it was run: as §4
[13] = Antitumor activity against mouse EAC cells xenografted in BALB/C mouse assessed as inhibition of increase in tumor volume at 3 mg/kg, ip administered every 3 days measured on day 15 relative to control; format: functional; conditions: Ehrlich, route intraperitoneal; how it was run: as §2
Mus musculus [14] = test: Antiinflammatory activity in BALB/C mouse assessed as inhibition of carrageenan-induced paw edema at 5 mg/kg, ip administered 30 mins before carrageenan challenge measured before 24 hrs by plethysmometer; format: functional, organism-based; design: dose 5 mg/kg; how it was run: as §5
[15] = Antitumor activity against mouse EAC cells xenografted in BALB/C mouse assessed as reduction of tumor weight at 300 mg/kg, ip administered every 3 days measured on day 15 relative to control; format: functional; conditions: Ehrlich, route intraperitoneal; how it was run: as §4
Mus musculus [16] = test: Antiinflammatory activity in BALB/C mouse assessed as inhibition of carrageenan-induced paw edema at 100 mg/kg, ip administered 30 mins before carrageenan challenge measured before 72 hrs by plethysmometer; format: functional, organism-based; design: dose 100 mg/kg; how it was run: as §5
Mus musculus [17] = test: Antiinflammatory activity in BALB/C mouse assessed as inhibition of carrageenan-induced paw edema at 100 mg/kg, ip administered 30 mins before carrageenan challenge measured before 24 hrs by plethysmometer; format: functional, organism-based; design: dose 100 mg/kg; how it was run: as §5
Mus musculus [18] = test: Acute toxicity in BALB/C mouse assessed as reduction of body weight at up to 300 mg/kg, ip after 15 days; format: organism-based; design: dose 300 mg/kg, route intraperitoneal; conditions: in vivo, 360 h; how it was run: as §3
Mus musculus [19] = test: Antiinflammatory activity in BALB/C mouse assessed as inhibition of carrageenan-induced paw edema at 30 mg/kg, ip administered 30 mins before carrageenan challenge measured before 48 hrs by plethysmometer; format: functional, organism-based; design: dose 30 mg/kg; how it was run: as §5
[20] = Antitumor activity against mouse EAC cells xenografted in BALB/C mouse assessed as reduction of tumor weight at 30 mg/kg, ip administered every 3 days measured on day 15 relative to control; format: functional; conditions: Ehrlich, route intraperitoneal; how it was run: as §4
Mus musculus [21] = test: Antiinflammatory activity in BALB/C mouse assessed as inhibition of carrageenan-induced paw edema at 100 mg/kg, ip administered 30 mins before carrageenan challenge measured before 6 hrs by plethysmometer; format: functional, organism-based; design: dose 100 mg/kg; how it was run: as §5
[22] = Antitumor activity against mouse EAC cells xenografted in BALB/C mouse assessed as reduction of tumor weight at 100 mg/kg, ip administered every 3 days measured on day 15 relative to control; format: functional; conditions: Ehrlich, route intraperitoneal; how it was run: as §4
Mus musculus [23] = test: Antiinflammatory activity in BALB/C mouse assessed as inhibition of carrageenan-induced paw edema at 300 mg/kg, ip administered 30 mins before carrageenan challenge measured after 48 to 72 hrs by plethysmometer; format: functional, organism-based; design: dose 300 mg/kg; how it was run: as §5
[24] = Antitumor activity against mouse EAC cells xenografted in BALB/C mouse assessed as inhibition of tumor growth at 30 mg/kg, ip administered every 3 days measured on day 7 relative to control; format: functional; conditions: Ehrlich, route intraperitoneal; how it was run: as §2
[25] = Antitumor activity against mouse EAC cells xenografted in BALB/C mouse assessed as inhibition of tumor growth at 300 mg/kg, ip administered every 3 days measured on day 7 relative to control; format: functional; conditions: Ehrlich, route intraperitoneal; how it was run: as §2
[26] = Antitumor activity against mouse EAC cells xenografted in BALB/C mouse assessed as inhibition of tumor growth at 300 mg/kg, ip administered every 3 days measured on day 15 relative to control; format: functional; conditions: Ehrlich, route intraperitoneal; how it was run: as §2
[27] = Antitumor activity against mouse EAC cells xenografted in BALB/C mouse assessed as inhibition of tumor growth at 30 mg/kg, ip administered every 3 days measured on day 15 relative to control; format: functional; conditions: Ehrlich, route intraperitoneal; how it was run: as §2
Mus musculus [28] = test: Antiinflammatory activity in BALB/C mouse assessed as inhibition of carrageenan-induced paw edema at 100 mg/kg, ip administered 30 mins before carrageenan challenge measured after 3 to 4.5 hrs by plethysmometer; format: functional, organism-based; design: dose 100 mg/kg; how it was run: as §5
[29] = Antitumor activity against mouse EAC cells xenografted in BALB/C mouse assessed as inhibition of tumor growth at 100 mg/kg, ip administered every 3 days measured on day 15 relative to control; format: functional; conditions: Ehrlich, route intraperitoneal; how it was run: as §2
Mus musculus [30] = test: Antiinflammatory activity in BALB/C mouse assessed as inhibition of carrageenan-induced paw edema at 30 mg/kg, ip administered 30 mins before carrageenan challenge measured before 6 hrs by plethysmometer; format: functional, organism-based; design: dose 30 mg/kg; how it was run: as §5
Mus musculus [31] = test: Antiinflammatory activity in BALB/C mouse assessed as inhibition of carrageenan-induced paw edema at 20 mg/kg, ip administered 30 mins before carrageenan challenge measured before 48 hrs by plethysmometer; format: functional, organism-based; design: dose 20 mg/kg; how it was run: as §5
[32] = Antitumor activity against mouse EAC cells xenografted in BALB/C mouse assessed as inhibition of tumor growth at 100 mg/kg, ip administered every 3 days measured on day 7 relative to control; format: functional; conditions: Ehrlich, route intraperitoneal; how it was run: as §2

SMILES	TGI [1] [µM]	TGI (NCI-H460) [µM]	TGI (MCF7) [µM]	TGI (OVCAR-3) [µM]	TGI (HT-29) [µM]	TGI (U-251) [µM]	TGI (UACC-62) [µM]	Activity (Mus musculus [5])	Activity (Mus musculus [7])	TGI (786-0) [µM]	TGI [8] [µM]	other results
O=C1C=CC[C@H](/C=C/c2ccccc2)O1 [GONIOTHALAMIN]	1.2	32.4	21.7	8.31	22	13.4	21.6	Non-toxic	Non-toxic	18.6	13.5	inhibition in vivo at 50 mg/kg [2]: 37.4%; Activity (Mus musculus [3]): Non-toxic; inhibition in vivo at 50 mg/kg [4]: 25.3%; inhibition in vivo at 50 mg/kg [6]: 21.9%
COc1cccc2c1C(=O)c1c(O)c3c(c(O)c1C2=O)C[C@@](O)(C(=O)CO)C[C@@H]3O[C@H]1C[C@H](N)[C@H](O)[C@H](C)O1 [DOXORUBICIN]	2.83	2.37	11	10.2	16.4	1.42	0.32			7.86	4.03	inhibition (Mus musculus [9]): Dose-dependent effect; inhibition in vivo at 3 mg/kg [10]: 42.7%; Activity (Mus musculus [11]): 2.5 g; inhibition in vivo at 3 mg/kg [12]: 28%; inhibition in vivo at 3 mg/kg [13]: 34.7%; inhibition (Mus musculus [14]): Active
O=C1C=CCC(/C=C/c2ccccc2)O1 (racemic)	6.38	36.4	22.7	18.8	29.2	18.2	23.2	Non-toxic	Non-toxic	22.4	18.2	inhibition in vivo at 300 mg/kg [15]: 41.8%; inhibition (Mus musculus [16]): Active; inhibition (Mus musculus [17]): Active; Activity (Mus musculus [18]): Non-toxic; inhibition (Mus musculus [19]): Active; inhibition in vivo at 30 mg/kg [20]: 36.7%; inhibition (Mus musculus [21]): inactive; inhibition in vivo at 100 mg/kg [22]: 31.6%; inhibition (Mus musculus [23]): Active; inhibition in vivo at 30 mg/kg [24]: 50%; inhibition in vivo at 300 mg/kg [25]: 35.7%; inhibition in vivo at 300 mg/kg [26]: 66.7%; inhibition in vivo at 30 mg/kg [27]: 48.5%; inhibition (Mus musculus [28]): Active; inhibition in vivo at 100 mg/kg [29]: 40.9%; inhibition (Mus musculus [30]): inactive; inhibition (Mus musculus [31]): Active; inhibition in vivo at 100 mg/kg [32]: 41.7%
